hERG rescue: hERG (human) protection from proarrhythmic block. Q12809. CHO-hERG, FluxOR thallium flux, dofetilide IC70 present. activation (rescue from dofetilide block), less the hit threshold, % at 10 µM. 310,000 tested, 0.51% active;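 active means activation above the mean of controls blocked by dofetilide plus 5 SD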;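 further: thallium influx through hERG after potassium depolarization seen as dye fluorescence rise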
KCNK9 inh: human KCNK9 channel inhibition; Q9NPC2; B-score at 10 µM; 310,000 tested, 1.2% active; HEK293 KCNK9, FluxOR thallium flux fluorescence; active compounds read low; AID 488922;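 active means ratio B-score over 3 SD below the library mean, with starting fluorescence within 5 SD of its mean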;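 further: negative B-score means less thallium flux so channel inhibition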
KCNQ1 pot: potentiates or activates the human KCNQ1 potassium channel; P51787; CHO-K1 KCNQ1, thallium flux FluxOR fluorescence; active compounds read high; B-score at 10 µM; 310,000 tested, 0.35% active; AID 2648;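 active means fluorescence ratio B-score, a plate-corrected score, at least three library SD, with initial intensity B-score within 5 SD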
Target sequence (P51787 whole entry, looked up): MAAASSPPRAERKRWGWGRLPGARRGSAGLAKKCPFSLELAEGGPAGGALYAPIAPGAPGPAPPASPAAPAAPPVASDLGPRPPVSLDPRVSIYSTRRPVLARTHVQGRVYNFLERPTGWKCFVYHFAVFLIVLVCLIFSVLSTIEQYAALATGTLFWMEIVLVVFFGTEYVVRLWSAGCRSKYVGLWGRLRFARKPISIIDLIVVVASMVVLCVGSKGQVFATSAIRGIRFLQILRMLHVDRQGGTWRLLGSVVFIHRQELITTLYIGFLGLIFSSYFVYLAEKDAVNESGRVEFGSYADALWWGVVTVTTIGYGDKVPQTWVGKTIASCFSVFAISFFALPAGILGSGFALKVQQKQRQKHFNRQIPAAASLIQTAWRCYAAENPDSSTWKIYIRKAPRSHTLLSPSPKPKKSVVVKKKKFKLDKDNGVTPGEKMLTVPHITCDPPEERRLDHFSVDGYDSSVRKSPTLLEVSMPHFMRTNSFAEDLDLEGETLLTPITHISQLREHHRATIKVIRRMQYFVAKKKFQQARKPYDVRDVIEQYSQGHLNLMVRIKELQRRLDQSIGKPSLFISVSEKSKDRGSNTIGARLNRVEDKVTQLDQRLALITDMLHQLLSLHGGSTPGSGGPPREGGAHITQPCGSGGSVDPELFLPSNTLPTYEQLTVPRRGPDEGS
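System: Stable KCNQ1 CHO-K1 line | Incubation: 90 min dye loading and 20 min compound exposure, both at room temperature | Measure: Ratio B score | Medium: Assay buffer for compound exposure, DMSO matched across wells | Compound dosing: Single-concentration screen | Probe or stimulus: K+/Tl+ depolarizing stimulus | Measured by: Kinetic FluxOR fluorescence, 10 s baseline plus 110 s post-stimulus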
KCNQ1 inh: inhibitors of human KCNQ1 potassium channel; 310,000 tested, 1.3% active; CHO-K1 KCNQ1, FluxOR thallium flux fluorescence; active compounds read high; AID 2642; B-score at 10 µM;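 active means compounds whose thallium flux B-score, printed positive for inhibition, exceeds three library SD while starting fluorescence stays within three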;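 further: channel opened by potassium depolarization with thallium stimulus after 20 min compound exposure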
KCNK3 block: human KCNK3 channel inhibition, primary screen | O14649 | AID 602410 | CHO-KCNK3 thallium flux, FluxOR fluorescence; active compounds read low | 340,000 tested, 0.84% active | B-score at 10 µM;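 active means B-score under library mean minus 4 SD, starting fluorescence ratio at most library mean plus 5 SD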;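 further: more negative B-score means stronger inhibition of thallium flux through KCNK3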
KCNK9 block conf: human KCNK9 inhibitor confirmation; AID 492992; inhibition, % at 10 µM; shares compounds with KCNK9 inh; HEK293 KCNK9 cells, FluxOR thallium flux fluorescence; 4,900 tested, 43% active;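 active means thallium signal inhibited by more than 5 SD of the compound-free buffer control wells, on both duplicate plates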;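 further: 0% = assay buffer control wells without compound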
Kir2-1 spec: tests whether KCNK9 modulators also affect mouse Kir2.1; shares compounds with KCNK9 inh; Kir2.1 cells, FluxOR thallium flux fluorescence; inhibition, % at 10 µM; 4,900 tested, 4% active; AID 492993;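 active means thallium signal drop more than 5 SD beyond the mean of the no-compound control wells, seen in both duplicate plates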;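 further: signal is fluorescence rise after thallium addition divided by baseline fluorescence; plate controls were assay buffer only for no effect and full block by chlorpromazine control for full effect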
KCNK9 uninduced: second check of KCNK9 modulator effects in non-induced HEK293 cells | FluxOR thallium flux | inhibition, % at 10 µM | 4,900 tested, 40% active | shares compounds with KCNK9 inh;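 active means thallium signal drop beyond 5 SD of the untreated control mean, on both duplicate plates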;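 further: plate controls were buffer only IC0 wells for no effect and SID17386958 at its maximal inhibitory level for full effect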
An asterisk follows results filed as active; i = inactive; · = no result given. Shown are actives, neighbours in structure and some others; about 3.1% of the full set was active somewhere.

SMILES | hERG rescue | KCNK9 inh | KCNQ1 pot | KCNQ1 inh | KCNK3 block | KCNK9 block conf | Kir2-1 spec | KCNK9 uninduced
CC(=O)Nc1ccc(S(=O)(=O)N(C)CC(=O)OCC(=O)c2ccc3c(c2)NC(=O)CO3)cc1 | · | · | · | · | i | · | · | ·
COn1c(SCc2ccccc2)nc2ccccc2c1=O | -12.7 | i | i | i | i | · | · | ·
COc1ccc(/C=C2\COc3ccccc3C2=O)cc1OC | -1.1 | i | i | i | i | · | · | ·
Cc1nn2c(-c3ccncc3)nnc2c2ccccc12 | -2.7 | i | i | i | i | · | · | ·
CCOc1cc(/C=C2\C(=O)N(Cc3ccc(C)cc3)C(C)=C2C(=O)OC)ccc1O | -7.8 | -10.7* | i | 7* | i | 41.0%* | i | 31.5%*
CCOc1cc(CNc2ccc(N3CCOCC3)cc2)cc(Br)c1OCC | -8.0 | i | i | i | i | · | · | ·
COc1ccc(/C=C2\CCC/C(=C\c3ccc(OC)c(OC)c3OC)C2=O)c(OC)c1OC | -3.0 | i | i | i | i | i | i | i
CCC(C(=O)NC1CCCC1)N(C(=O)c1snc(C(N)=O)c1N)c1ccc(C)cc1C (configuration not stated) | -4.7 | i | i | i | i | · | · | ·
O=C(Nc1ccccc1)OC1CCCCc2cccnc21 (configuration not stated) | -10.3 | i | i | i | i | i | i | 28.5%*
CC(=O)Nc1cccc(-c2csc(NCc3ccccc3)n2)c1 | -2.5 | i | i | i | i | · | · | ·
COc1ccc(-c2cc(C(=O)N3CCN(C(c4ccccc4)c4ccccc4)CC3)no2)cc1 | -13.6 | i | i | i | i | · | · | ·
CC1Cc2ccccc2N1C(=O)CCn1c(=O)sc2ccccc21 (configuration not stated) | -10.0 | i | i | i | i | i | i | i
COc1ccc(C)cc1Nc1n[n+](C)c(-c2ccc(O)cc2O)s1 | -9.0 | i | i | i | i | · | · | ·
COc1ccc(C=C(c2nc3ccccc3s2)c2nc3ccccc3s2)cc1O | -11.8 | i | i | i | i | · | · | ·
COC(=O)c1cc(CN2CCN(c3ccccc3)CC2)ccc1O | -3.2 | i | i | i | i | i | i | i
Cc1ccc(C)c(NS(=O)(=O)c2cc(C(=O)NCC3CCCO3)ccc2C)c1 (configuration not stated) | -8.7 | i | i | i | i | · | · | ·
CC1CCN(CCOc2cccc(Br)c2)CC1 | -3.0 | i | i | i | i | · | · | ·
COc1ccc2c3c(c(=O)oc2c1OCC(N)=O)CCCC3 | -1.1 | i | i | i | i | · | · | ·
CCOC(=O)c1ccccc1NC(=O)c1cn(-c2ccc(OC)cc2)c(=O)c2ccccc12 | -6.4 | -9.27* | i | i | i | 26.5%* | i | i
Cc1cc(C)cc(N(CCC#N)C(=O)COC(=O)Cn2[nH]c(=O)c3ccccc3c2=O)c1 | · | · | · | · | i | · | · | ·
O=C(NNC(=O)C1CCN(S(=O)(=O)c2ccc(Cl)cc2)CC1)c1ccccc1O | -7.6 | i | i | i | i | · | · | ·

Bioassay records: PubChem BioAssay, Johns Hopkins Ion Channel Center
